Assay results reported in ChEMBL document CHEMBL3627612, “Hirsutinolide Series Inhibit Stat3 Activity, Alter GCN1, MAP1B, Hsp105, G6PD, Vimentin, TrxR1, and Importin α-2 Expression, and Induce Antitumor Effects against Human Glioma” (J Med Chem, 2015).
Activity calls are given as the source filed them. No cut-off for these calls is given here.

Key:
[1] = Cytotoxicity against mouse V-Src -transformed NIH/3T3 cells at 1 uM by trypan blue exclusion with phase contrast microscopy; assay type: cell-based; conditions: nih3t3, 1 µM
[2] = Cytotoxicity against mouse V-Src -transformed NIH/3T3 cells at 2.5 uM by trypan blue exclusion with phase contrast microscopy; assay type: cell-based; conditions: nih3t3, 2.5 µM
[3] = Cytotoxicity against mouse NIH/3T3 cells at 1 uM by trypan blue exclusion with phase contrast microscopy; assay type: cell-based; conditions: nih3t3, 1 µM
[4] = Cytotoxicity against mouse NIH/3T3 cells at 2.5 uM by trypan blue exclusion with phase contrast microscopy; assay type: cell-based; conditions: nih3t3, 2.5 µM
[5] = Cell cycle arrest in human U251MG cells assessed as accumulation at G2/M phase at 5 uM for 15 hrs by flow cytometry; assay type: functional, cell-based; conditions: U-251
U-251 [6] = experiment: Induction of apoptosis in human U251MG cells assessed as PARP level at 8 uM after 24 to 48 hrs by immunoblot analysis; assay type: functional, cell-based
U-251 [7] = experiment: Induction of apoptosis in human U251MG cells assessed as cleaved caspase 3 level at 8 uM after 24 to 48 hrs by immunoblot analysis; assay type: functional, cell-based
[8] = target: Stalled ribosome sensor GCN1 (Homo sapiens) (UniProt Q92616); experiment: Decrease in GCN1 expression in human U251MG cells at 5 uM for 1 hr by mass spectrometry relative to control; assay type: functional, cell-based; conditions: U-251
Outline: (§1)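 U251MG cells treated 1 h with 5 μM compound; whole-cell lysates analyzed by global proteomics mass spectrometry; protein levels expressed relative to DMSO-treated cells.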

[9] = Decrease in G6PD expression in human U251MG cells at 5 uM for 1 hr by mass spectrometry relative to control; assay type: functional, cell-based; conditions: U-251; outline: as §1
[10] = Decrease in TxR1 cytoplasmic isoform 3 expression in human U251MG cells at 5 uM for 1 hr by mass spectrometry relative to control; assay type: functional, cell-based; conditions: U-251
Outline: (§2)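 Global proteomic mass spectrometry of lysates from U251MG cells treated 1 h with 5 μM compound; protein levels expressed relative to DMSO-treated cells.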

[11] = target: Signal transducer and activator of transcription 3 (Mus musculus) (UniProt P42227); experiment: Inhibition of Stat3 dimer DNA binding activity in mouse NIH3T3/vSrc nuclear extract at 10 uM preincubated for 30 mins followed by addition of radiolabeled probe hSIE for 30 mins by EMSA in presence of 50 uM Cys
[12] = Cytotoxicity against mouse NIH/3T3 cells after 72 hrs by cyquant cells; assay type: cell-based; conditions: NIH3T3, 72 h
Outline: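 CyQuant proliferation assay after 72 h compound exposure of cultured cells; relative viability normalized to DMSO-treated control; IC50 values derived. Glioma lines grown in RPMI or DMEM with 10% FBS and 1% nonessential amino acids.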

[13] = target: T1, Signal transducer and activator of transcription 3 (Homo sapiens, UniProt P40763); experiment: Inhibition of Stat3 activity in human U251MG cells assessed as decrease in c-Myc expression at 5 uM after 24 hrs by immunoblot analysis; assay type: cell-based; conditions: U-251
Outline: (§3)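 U251MG cells treated with 5 μM compound for 0–24 h. Whole-cell lysates immunoblotted for pStat3, Stat3, c-Myc, Bcl-2, Bcl-xL, Mcl-1, GAPDH. Control was 0.025% DMSO.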

[14] = target: T1, Signal transducer and activator of transcription 3; experiment: Inhibition of Stat3 activity in human U251MG cells assessed as decrease in Bcl-2 expression at 5 uM after 24 hrs by immunoblot analysis; assay type: cell-based; conditions: U-251; outline: as §3
[15] = target: T1, Signal transducer and activator of transcription 3; experiment: Inhibition of Stat3 activity in human U251MG cells assessed as decrease in Mcl-1 expression at 5 uM after 24 hrs by immunoblot analysis; assay type: cell-based; conditions: U-251; outline: as §3
[16] = target: T1, Signal transducer and activator of transcription 3; experiment: Inhibition of Stat3 activity in human U251MG cells assessed as decrease in Bcl-xl expression at 5 uM after 24 hrs by immunoblot analysis; assay type: cell-based; conditions: U-251; outline: as §3
[17] = target: Heat shock protein 105 kDa (Homo sapiens) (UniProt Q92598); experiment: Decrease in Hsp105 expression in human U251MG cells at 5 uM for 1 hr by mass spectrometry relative to control; assay type: functional, cell-based; conditions: U-251; outline: as §1
[18] = Decrease in vimentin expression in human U251MG cells at 5 uM for 1 hr by mass spectrometry relative to control; assay type: functional, cell-based; conditions: U-251; outline: as §2
[19] = Decrease in TNAP2 expression in human U251MG cells at 5 uM for 1 hr by mass spectrometry relative to control; assay type: functional, cell-based; conditions: U-251; outline: as §2
[20] = target: Tyrosine-protein kinase JAK2 (Homo sapiens) (UniProt O60674); experiment: Modulation of Jak2 phosphorylation in human U251MG cells at 5 uM after 0.5 to 24 hrs by immunoblot analysis; assay type: cell-based; conditions: U-251
Outline: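 U251MG glioma cells (RPMI or DMEM, 10% FBS, 1% nonessential amino acids) treated with 5 μM compound for 0–24 h; 0.025% DMSO control. Whole-cell lysates of equal total protein immunoblotted for pErk1/2, Erk1/2, pJAK2 and JAK2 with β-actin or GAPDH loading controls. Representative of 2–4 independent determinations.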

[21] = target: T1, Signal transducer and activator of transcription 3; experiment: Inhibition of Stat3 phosphorylation in human U251MG cells transfected with Stat3 flag-tagged N-terminal domain at 5 uM after 1.5 hrs by immunoblot analysis; assay type: cell-based; conditions: U-251
Outline: (§4)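 U251MG cells transiently transfected with 7.5–21 μg FLAG-Stat3 NTD, CCD, DBD or CTD plasmid, or pcDNA3 mock. Re-seeded 24 h later; after another 18 h, treated with or without 5 μM compound for 1.5 h. Whole-cell lysates immunoblotted for FLAG, pY705Stat3, Stat3, GAPDH. 0.025% DMSO control. Representative of 2 independent determinations.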

[22] = target: T1, Signal transducer and activator of transcription 3; experiment: Inhibition of Stat3 phosphorylation in human U251MG cells transfected with Stat3 flag-tagged coliled coil domain at 5 uM after 1.5 hrs by immunoblot analysis; assay type: cell-based; conditions: U-251; outline: as §4
[23] = target: T1, Signal transducer and activator of transcription 3; experiment: Inhibition of Stat3 phosphorylation in human U251MG cells transfected with Stat3 flag-tagged C-terminal domain at 5 uM after 1.5 hrs by immunoblot analysis; assay type: cell-based; conditions: U-251; outline: as §4
[24] = target: T1, Signal transducer and activator of transcription 3; experiment: Inhibition of Stat3 phosphorylation in human U251MG cells transfected with Stat3 flag-tagged DNA-binding domain at 5 uM after 1.5 hrs by immunoblot analysis; assay type: cell-based; conditions: U-251; outline: as §4

T1 sequence (P40763 whole entry): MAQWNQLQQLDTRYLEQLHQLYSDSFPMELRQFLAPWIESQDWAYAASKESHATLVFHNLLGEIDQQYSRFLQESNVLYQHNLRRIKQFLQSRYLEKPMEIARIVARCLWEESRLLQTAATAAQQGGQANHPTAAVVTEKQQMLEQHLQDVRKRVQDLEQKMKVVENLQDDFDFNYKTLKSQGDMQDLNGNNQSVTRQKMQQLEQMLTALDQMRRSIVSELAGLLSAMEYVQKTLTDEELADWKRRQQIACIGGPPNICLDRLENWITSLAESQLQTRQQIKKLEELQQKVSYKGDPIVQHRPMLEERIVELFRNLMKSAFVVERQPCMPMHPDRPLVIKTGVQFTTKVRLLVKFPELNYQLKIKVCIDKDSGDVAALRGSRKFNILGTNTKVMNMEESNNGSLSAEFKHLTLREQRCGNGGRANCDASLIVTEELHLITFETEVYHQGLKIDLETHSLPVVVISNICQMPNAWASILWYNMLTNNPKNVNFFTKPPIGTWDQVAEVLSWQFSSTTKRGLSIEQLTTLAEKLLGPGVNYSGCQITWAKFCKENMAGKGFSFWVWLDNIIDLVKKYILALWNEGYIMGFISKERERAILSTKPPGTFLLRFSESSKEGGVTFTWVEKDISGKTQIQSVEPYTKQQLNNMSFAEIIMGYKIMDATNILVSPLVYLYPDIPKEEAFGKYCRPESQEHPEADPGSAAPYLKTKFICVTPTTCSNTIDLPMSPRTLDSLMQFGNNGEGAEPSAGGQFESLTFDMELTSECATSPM
Sequence of Signal transducer and activator of transcription 3 (Mus musculus) (P42227 whole entry): as the sequence (P40763 whole entry) above, with E760D counted along it
Sequence of Heat shock protein 105 kDa (Homo sapiens) (Q92598 whole entry): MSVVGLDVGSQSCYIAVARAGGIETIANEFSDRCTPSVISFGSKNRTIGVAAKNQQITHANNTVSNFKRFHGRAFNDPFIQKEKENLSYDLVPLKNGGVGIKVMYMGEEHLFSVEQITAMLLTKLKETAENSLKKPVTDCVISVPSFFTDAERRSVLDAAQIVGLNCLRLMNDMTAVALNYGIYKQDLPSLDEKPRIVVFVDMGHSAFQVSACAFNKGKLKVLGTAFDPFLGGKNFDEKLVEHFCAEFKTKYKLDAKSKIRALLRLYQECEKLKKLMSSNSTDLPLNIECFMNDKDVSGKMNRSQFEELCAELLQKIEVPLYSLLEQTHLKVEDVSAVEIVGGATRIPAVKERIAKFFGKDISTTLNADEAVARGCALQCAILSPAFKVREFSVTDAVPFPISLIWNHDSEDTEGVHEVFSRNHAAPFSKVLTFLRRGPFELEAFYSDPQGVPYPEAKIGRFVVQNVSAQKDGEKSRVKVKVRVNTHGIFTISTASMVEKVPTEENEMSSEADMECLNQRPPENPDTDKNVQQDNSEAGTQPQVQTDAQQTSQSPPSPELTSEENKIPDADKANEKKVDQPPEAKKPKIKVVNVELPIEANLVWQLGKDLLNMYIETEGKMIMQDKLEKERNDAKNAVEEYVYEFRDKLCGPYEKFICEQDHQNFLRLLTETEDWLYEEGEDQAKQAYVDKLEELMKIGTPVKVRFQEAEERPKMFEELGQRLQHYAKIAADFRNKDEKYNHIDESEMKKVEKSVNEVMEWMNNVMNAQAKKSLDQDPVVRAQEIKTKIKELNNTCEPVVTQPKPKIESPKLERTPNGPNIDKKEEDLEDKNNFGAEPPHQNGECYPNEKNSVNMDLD
Sequence of Stalled ribosome sensor GCN1 (Homo sapiens) (Q92616 whole entry): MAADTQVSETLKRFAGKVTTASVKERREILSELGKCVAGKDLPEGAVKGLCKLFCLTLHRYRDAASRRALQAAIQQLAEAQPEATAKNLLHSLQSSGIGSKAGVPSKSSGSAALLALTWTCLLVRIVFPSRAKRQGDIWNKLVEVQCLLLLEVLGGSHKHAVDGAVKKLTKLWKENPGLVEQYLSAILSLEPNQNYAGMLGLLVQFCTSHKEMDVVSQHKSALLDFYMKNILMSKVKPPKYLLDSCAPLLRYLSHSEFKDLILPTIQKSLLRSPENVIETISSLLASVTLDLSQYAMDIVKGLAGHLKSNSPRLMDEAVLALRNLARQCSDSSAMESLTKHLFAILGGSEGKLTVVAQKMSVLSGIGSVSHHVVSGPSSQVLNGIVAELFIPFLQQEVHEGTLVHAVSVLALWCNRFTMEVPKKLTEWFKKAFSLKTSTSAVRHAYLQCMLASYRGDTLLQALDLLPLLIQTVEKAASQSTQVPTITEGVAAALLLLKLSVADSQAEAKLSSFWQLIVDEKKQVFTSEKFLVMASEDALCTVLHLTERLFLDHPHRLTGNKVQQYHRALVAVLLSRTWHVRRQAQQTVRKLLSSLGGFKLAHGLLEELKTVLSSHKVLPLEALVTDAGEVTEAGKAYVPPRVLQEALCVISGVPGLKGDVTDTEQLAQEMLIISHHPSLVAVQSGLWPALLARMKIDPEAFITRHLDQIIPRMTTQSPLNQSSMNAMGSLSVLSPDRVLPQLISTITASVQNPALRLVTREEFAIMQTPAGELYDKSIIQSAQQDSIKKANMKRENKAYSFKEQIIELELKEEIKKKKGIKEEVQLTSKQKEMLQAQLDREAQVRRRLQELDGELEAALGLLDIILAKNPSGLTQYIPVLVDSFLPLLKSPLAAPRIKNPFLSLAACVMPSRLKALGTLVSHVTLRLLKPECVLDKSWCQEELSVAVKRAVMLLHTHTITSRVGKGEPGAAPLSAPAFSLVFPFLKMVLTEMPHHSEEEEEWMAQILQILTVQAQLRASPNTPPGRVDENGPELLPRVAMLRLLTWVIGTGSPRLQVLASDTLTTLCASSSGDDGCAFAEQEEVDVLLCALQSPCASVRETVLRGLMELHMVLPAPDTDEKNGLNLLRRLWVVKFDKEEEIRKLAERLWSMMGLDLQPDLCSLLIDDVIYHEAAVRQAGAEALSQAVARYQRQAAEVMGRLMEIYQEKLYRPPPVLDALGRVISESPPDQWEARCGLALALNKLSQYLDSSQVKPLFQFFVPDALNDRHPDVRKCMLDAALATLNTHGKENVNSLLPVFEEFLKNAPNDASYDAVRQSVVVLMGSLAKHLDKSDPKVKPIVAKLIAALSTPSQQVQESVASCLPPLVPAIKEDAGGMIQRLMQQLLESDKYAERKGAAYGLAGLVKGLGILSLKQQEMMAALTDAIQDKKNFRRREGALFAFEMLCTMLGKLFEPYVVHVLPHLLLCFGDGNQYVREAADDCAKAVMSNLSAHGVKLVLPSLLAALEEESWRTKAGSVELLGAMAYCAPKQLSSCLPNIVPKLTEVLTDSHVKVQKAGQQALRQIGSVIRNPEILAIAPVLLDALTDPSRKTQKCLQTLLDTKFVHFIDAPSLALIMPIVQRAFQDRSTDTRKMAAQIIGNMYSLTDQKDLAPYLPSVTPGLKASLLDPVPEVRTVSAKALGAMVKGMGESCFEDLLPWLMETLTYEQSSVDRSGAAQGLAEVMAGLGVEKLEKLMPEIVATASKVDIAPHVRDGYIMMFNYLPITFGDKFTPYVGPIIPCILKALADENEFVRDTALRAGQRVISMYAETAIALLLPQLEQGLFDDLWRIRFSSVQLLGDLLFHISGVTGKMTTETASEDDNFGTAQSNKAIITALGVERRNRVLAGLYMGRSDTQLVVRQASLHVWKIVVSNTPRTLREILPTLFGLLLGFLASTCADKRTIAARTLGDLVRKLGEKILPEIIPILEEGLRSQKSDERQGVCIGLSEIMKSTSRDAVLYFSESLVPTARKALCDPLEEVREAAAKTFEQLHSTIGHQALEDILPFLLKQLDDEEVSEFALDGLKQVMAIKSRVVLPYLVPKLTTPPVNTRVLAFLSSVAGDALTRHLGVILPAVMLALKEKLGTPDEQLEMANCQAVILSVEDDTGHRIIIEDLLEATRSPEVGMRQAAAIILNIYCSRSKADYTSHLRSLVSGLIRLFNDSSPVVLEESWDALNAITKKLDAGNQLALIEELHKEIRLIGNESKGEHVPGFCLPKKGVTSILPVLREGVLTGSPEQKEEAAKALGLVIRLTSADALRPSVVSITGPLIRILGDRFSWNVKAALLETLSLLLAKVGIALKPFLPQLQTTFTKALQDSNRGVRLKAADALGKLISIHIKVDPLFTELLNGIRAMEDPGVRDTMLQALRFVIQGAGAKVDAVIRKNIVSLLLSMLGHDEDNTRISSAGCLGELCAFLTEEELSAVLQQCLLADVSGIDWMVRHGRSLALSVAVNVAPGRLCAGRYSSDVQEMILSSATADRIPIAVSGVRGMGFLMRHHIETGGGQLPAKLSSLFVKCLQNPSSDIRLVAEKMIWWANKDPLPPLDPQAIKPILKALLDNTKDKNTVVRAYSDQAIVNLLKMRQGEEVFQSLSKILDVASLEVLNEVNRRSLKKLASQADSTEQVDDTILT

C/C=C(\C)C(=O)OCC1=C2/C(=C\[C@@]3(C)CC[C@](O)(O3)[C@H](C)C[C@@H]2O)OC1=O
Activity [1]: Toxic | Activity [2]: Toxic | Activity [3]: Non-toxic | Activity [4]: Non-toxic | Activity [5]: Active | Activity (U-251 [6]): inactive | Activity (U-251 [7]): inactive | fold change (FC) [8]: 0.555 | fold change (FC) [9]: 0.275 | fold change (FC) [10]: 0.305 | inhibition [11]: Active

C/C=C(\C)C(=O)O[C@H]1C[C@@H](C)[C@]2(O)CC[C@](C)(/C=C3/OC(=O)C(COC(C)=O)=C31)O2
IC50 [12]: 2000 nM | inhibition [13]: Active | inhibition [14]: Active | inhibition [15]: Active | inhibition [16]: Active | fold change (FC) [17]: 0.501 | fold change (FC) [18]: 0.308 | fold change (FC) [19]: 0.449 | Activity [20]: Active | inhibition [21]: Active | inhibition [22]: Active | inhibition [23]: Active | inhibition [24]: inactive
